A short description of assay [1]: inhibitors of TNFa-induced NFkB p65 translocation, primary screen, imaging, HUVEC, MLSMR starter and 10KST1 sets (AID 438;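 active = inhibition above 20% together with a positive visual image hit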;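 also: compound added about 3h40 before a 20 min TNFalpha stimulation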;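 as to inhibition: signal is the nuclear over cytoplasmic p65 intensity ratio per well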). The settings on record: HUVEC TNFa-induced p65 nuclear translocation; cell count: measured here: nuclei count (cytotoxicity indicator), at 2.08 µM; inhibition: at 2 µM, stronger effect = higher value, 0% TNFa-plus-vehicle, 100% no-TNFa wells.
The nature of assay [2]: endothelial E-selectin expression blockers – imaging, HUVEC, immunofluorescence, MLSMR starter and 10KST1 sets, primary screen (AID 487;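 active = visually confirmed hit in the image check and inhibition above 20%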;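 as to inhibition: signal is fraction of cell area covered by stained E-selectin grains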;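 as to nuclei count: 100% = median nuclei count of all wells on the same plate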). The note with it: HUVEC TNFalpha-induced E-selectin immunofluorescence imaging, at 2 µM; inhibition: stronger effect = higher value; nuclei count: measured here: cell number, toxicity.
Assay [3] in a line: Primary imaging screen for DUSP6 inhibitors that restore phospho-Erk in transfected HeLa cells, chemical complementation (AID 609;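 active = compounds giving at least 50% inhibition in the cell-based MKP-3 phosphatase rescue imaging test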;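 as to inhibition: phospho-Erk level distribution per well compared with pooled transfected vehicle control wells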). The settings on record: HeLa MKP-3 transfected, phospho-Erk imaging KS statistic, at 10 µM, cells stimulated with TPA for 15 min.
The target of assay [4] is Dual specificity protein phosphatase 6 (Homo sapiens) (UniProt Q16828). Described as above. The settings on record: HeLa MKP-3 transfected, phospho-Erk imaging KS statistic; at 10 µM; stronger effect = higher value; cells stimulated with TPA for 15 min.
Assay [5] deals with Voltage-gated potassium channel subunit beta-2 (Rattus norvegicus) (UniProt P62483). The experiment in a line: inhibitors of rat Kvbeta2 reductase activity – biochemical, NADPH fluorescence, primary screen (AID 622;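 active = fluorescence slope higher than the sample average by over 3 SD, cut at about -0.22 in these data, passing the limit was not always enough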;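 also: slope of raw intensity against log time taken from 70 to 1610 s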). The note with it: recombinant KvBeta, 4-cyanobenzaldehyde reduction, at 10 µM, stronger effect = higher value.
For assay [6] the target is unchanged. Nature of the assay: enhancers of rat Kvbeta2 NADPH turnover – biochemical, NADPH fluorescence, primary screen (AID 623;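 active = NADPH fluorescence slope more negative than the mean of all samples by about 3 SD, 99.7% confidence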;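 also: fluorescence intensity change per second fitted from 20 to 320 s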). The note with it: Recombinant KvBeta, NADPH fluorescence decrease slope, 10 min; at 10 µM; stronger effect = lower value.
Assay [7] concerns the target Alpha-2C adrenergic receptor (Homo sapiens) (UniProt P18825). The experiment in a line: compounds altering alpha2C-coupled GIRK flux – cell-based, HEK293 alpha2C/GIRK1/2, thallium flux, primary screen (AID 624;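 active = fluorescence slope after compound addition differing from the mean of all screened samples at 99.7% confidence, in either direction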;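 also: slope of fluorescence ratio to pre-addition baseline per second over 15 to 24 s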). The note with it: thallium flux BTC fluorescence, at 10 µM, actives lie on both sides.
A short description of assay [8]: inhibitors of larval lipid processing in zebrafish, primary screen, whole organism, PED6 fluorescence, gall bladder and intestine (AID 686;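 active = a full or partial loss of lipid-probe fluorescence in the fish gall bladder, intestine or both, judged by eye; inactive = no fluorescence loss, or compound toxic to the fish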;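 also: larvae 5 to 7 days old with five fish per well; signal comes from phospholipase A2 cleavage of quenched PED6 carried via bile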). The note with it: Zebrafish larvae PED6 lipid processing, fluorescence scoring; screened at 20 µM (by protocol). In a few lines: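 Incubation: overnight exposure of larvae to compound plus PED6 / Test system: live zebrafish larvae aged 5-7 days, whole organism / Amount: 5 larvae per well / Read-out basis: visual per-well fluorescence inhibition score / Signal: visual fluorescence microscopy scoring of gall bladder, gut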

A short description of assay [9]: loss of swimming-algae plug formation – whole organism, Chlamydomonas reinhardtii, WT vs cilia-less mutant, absorbance, 96-well, primary screen (AID 463189).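 Also: 0% = wild type cc124 cells in DMSO and 100% = ciliumless bld1 mutant cells.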 The settings on record: Chlamydomonas reinhardtii gravitaxis, OD600 absorbance, 2 days; at 10 µM; stronger effect = higher value.
[10] abbreviates: measured here: cell density z-score.
The mark [11] stands for this setting: measured here: nuclear c-Myc green intensity z-score.
Setting [12] is: measured here: nuclear pErk red intensity z-score, stronger effect = higher value.

SMILES strings stand for the structures. Activity calls are given as the source filed them.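 The calls were made as follows, unless noted: active = inhibition at or above 50% relative to wild type and mutant plate controls; inactive = inhibition below 50%.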

Chain of Voltage-gated potassium channel subunit beta-2 (Rattus norvegicus) (P62483 whole entry, looked up): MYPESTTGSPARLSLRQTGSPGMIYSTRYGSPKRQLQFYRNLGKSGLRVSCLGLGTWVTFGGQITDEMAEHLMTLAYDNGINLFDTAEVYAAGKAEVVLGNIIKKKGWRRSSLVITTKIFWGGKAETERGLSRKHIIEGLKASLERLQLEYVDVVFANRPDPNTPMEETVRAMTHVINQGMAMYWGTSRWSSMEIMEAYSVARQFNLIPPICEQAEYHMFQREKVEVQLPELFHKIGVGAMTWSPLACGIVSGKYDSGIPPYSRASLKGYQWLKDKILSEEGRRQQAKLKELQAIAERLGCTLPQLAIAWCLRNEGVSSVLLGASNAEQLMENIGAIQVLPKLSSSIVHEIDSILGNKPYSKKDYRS
Chain of Alpha-2C adrenergic receptor (Homo sapiens) (P18825 whole entry, looked up): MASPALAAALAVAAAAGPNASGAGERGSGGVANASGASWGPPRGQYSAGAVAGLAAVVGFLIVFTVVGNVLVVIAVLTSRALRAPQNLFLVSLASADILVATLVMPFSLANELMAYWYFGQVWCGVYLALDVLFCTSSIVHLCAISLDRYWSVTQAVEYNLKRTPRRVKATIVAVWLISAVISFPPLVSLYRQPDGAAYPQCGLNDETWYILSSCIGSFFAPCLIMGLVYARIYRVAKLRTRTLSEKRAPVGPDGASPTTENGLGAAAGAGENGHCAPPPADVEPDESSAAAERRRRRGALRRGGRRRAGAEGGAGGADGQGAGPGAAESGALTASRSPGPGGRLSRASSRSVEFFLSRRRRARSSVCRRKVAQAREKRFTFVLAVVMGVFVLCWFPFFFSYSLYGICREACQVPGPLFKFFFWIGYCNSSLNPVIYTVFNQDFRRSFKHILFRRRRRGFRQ
Chain of Dual specificity protein phosphatase 6 (Homo sapiens) (Q16828 whole entry, looked up): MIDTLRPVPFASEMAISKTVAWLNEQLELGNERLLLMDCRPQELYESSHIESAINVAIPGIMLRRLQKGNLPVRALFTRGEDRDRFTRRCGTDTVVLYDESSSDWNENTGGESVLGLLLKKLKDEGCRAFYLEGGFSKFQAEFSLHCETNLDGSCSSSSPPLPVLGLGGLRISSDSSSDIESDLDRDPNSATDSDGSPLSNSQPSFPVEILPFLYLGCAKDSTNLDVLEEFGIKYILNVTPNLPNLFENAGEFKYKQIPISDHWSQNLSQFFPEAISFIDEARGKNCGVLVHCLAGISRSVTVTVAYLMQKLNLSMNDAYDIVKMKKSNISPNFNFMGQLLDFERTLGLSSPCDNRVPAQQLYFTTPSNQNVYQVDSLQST

As to `C=CCc1c(C)nc(SCCC)[nH]c1=O`, the cell count in [1] is 540. In addition, the inhibition was -10.1% (inactive) in assay [1], -102% (inactive) in assay [2], 7.93% (inactive) in [4] and 18.7% (inactive) in assay [9]. Further, in assay [2], the nuclei count amounted to 135%. Further, the results for the z-score in assay [3] (setting [10]), in [3] (setting [11]) and in [3] (setting [12]) were 0.611, -0.0505 and -0.577, respectively. In addition, the fluorescence slope in assay [5] is -0.486 (inactive). For the same molecule, the NADPH fluorescence slope in assay [6] was -1.9e-05 (inactive). Moreover, the slope in assay [7] was 0.0077 (inactive). The molecule was classed as inactive in assay [8].
For the molecule `O=C(c1ccc(=O)oc1)N1CCOCC1`, the cell count in assay [1] amounted to 357. The inhibition in [1] is -5.3% (inactive); in [2], -8.3% (inactive); in assay [4] it was -6.59% (inactive); in [9], 25% (inactive). The molecule further yielded a nuclei count in [2] of 167%. Besides, the z-score in assay [3] (setting [10]) is 1.26; in assay [3] (setting [11]) it was -0.649; in assay [3] (setting [12]), 0.718. The fluorescence slope in assay [5] was -0.46 (inactive). Besides, the NADPH fluorescence slope in assay [6] is -0.000126 (inactive). Also, in assay [7], the slope is 0.0053 (inactive). Besides, in assay [8], the molecule was called inactive.
As to `CC1CN(C2CCN(S(=O)(=O)c3ccc4ccccc4c3)CC2)CC(C)O1` (stereo unspecified), the cell count in assay [1] was determined as 396. Besides, the inhibition in [1] is -19.4% (inactive); in assay [2] it was -273% (inactive); in assay [4], -0.159% (inactive); in [9] it was 110% (active). The same molecule displayed a nuclei count in assay [2] of 173%. Further, the figures for the z-score in assay [3] (setting [10]), in assay [3] (setting [11]) and in assay [3] (setting [12]) were 0.701, -1.69 and 1.26, respectively. In addition, the fluorescence slope in assay [5] is -0.389 (inactive). Moreover, in assay [6], the NADPH fluorescence slope was -3.5e-05 (inactive). Besides, the slope in assay [7] was 0.00656 (inactive). The molecule was called inactive in assay [8].
As for `Cc1ccc(C(C)C)c(OCCNc2nc3c(c(=O)n(C)c(=O)n3C)n2C)c1`, the cell count in assay [1] was 605. The inhibition in [1] is -26.5% (inactive); in assay [2], -61.7% (inactive); in [4], -4.27% (inactive); in assay [9], -2.79% (inactive). In [2], this molecule showed a nuclei count of 165%. In addition, the values for the z-score in assay [3] (setting [10]), in [3] (setting [11]) and in assay [3] (setting [12]) were -0.12, -0.388 and 2.45, respectively. In addition, the fluorescence slope in [5] was -0.422 (inactive). Besides, the NADPH fluorescence slope in [6] is -5.2e-05 (inactive). The slope in [7] was 0.0063 (inactive). In addition, in assay [8], the outcome was inactive.
For `CCN(CC)C(=O)CN(C#N)c1nc(NC(C)C)nc(NC(C)C)n1`, the cell count in assay [1] turned out to be 594. Further, the inhibition was 5.2% (inactive) in [1], -48.7% (inactive) in assay [2], 5.65% (inactive) in [4] and 31.8% (inactive) in [9]. Moreover, the nuclei count in assay [2] came out at 173%. Moreover, the z-score in assay [3] (setting [10]) was 0.0403; in assay [3] (setting [11]), 2.22; in assay [3] (setting [12]), -0.0328. For the same molecule, in assay [5], the fluorescence slope is -0.213 (inactive). Moreover, the NADPH fluorescence slope in assay [6] was 8.9e-06 (inactive). The slope in assay [7] is 0.00592 (inactive). The result in assay [8] was inactive.
Regarding `CCOC(=O)c1c(C)n(C)c2ccc(OC)c(NC(=O)CN3CCCCC3)c12`, the cell count in assay [1] amounted to 343. Further, the inhibition in [1] is -2.7% (inactive); in assay [2], -15% (inactive); in assay [4] it was -6.59% (inactive); in assay [9] it was -10.1% (inactive). The molecule further gave a nuclei count in assay [2] of 132%. Besides, the z-score in assay [3] (setting [10]) was -1.53; in assay [3] (setting [11]), -1.22; in [3] (setting [12]), 2.07. In addition, the fluorescence slope in assay [5] is -0.46 (inactive). The NADPH fluorescence slope in [6] is -0.000136 (inactive). Besides, the slope in assay [7] was 0.00641 (inactive). In addition, the call in [8] was inactive.
In the case of `O=C1CCC(=O)N1CN(C(=O)c1ccco1)c1ccc(Cl)c(Cl)c1`, the cell count in [1] is 481. For the same molecule, the inhibition in [1] was 1.1% (inactive); in [2] it was -72.5% (inactive); in assay [4] it was -3.5% (inactive); in assay [9] it was -12.3% (inactive). The nuclei count in assay [2] stood at 125%. Further, the z-score in assay [3] (setting [10]) was -1.21; in [3] (setting [11]), 0.938; in assay [3] (setting [12]) it was 0.134. Also, the fluorescence slope in [5] is -0.562 (inactive). For the same molecule, the NADPH fluorescence slope in assay [6] is -2.3e-05 (inactive). Besides, the slope in assay [7] was 0.00659 (inactive). Moreover, the molecule was called inactive in [8].

As a reminder, the inhibition is the drop in the measured response relative to a control, in per cent.

(Values after PubChem BioAssay.)
